In ChEMBL document CHEMBL1250442, “Inhibiting gene expression at transcription start sites in chromosomal DNA with antigene RNAs” (Nat Chem Biol, 2005):
Calls of active or inactive are those of the source. The rule behind the calls is not given here.

How the values were obtained:
[1] = tested on: T47D; test: Inhibition of PR-A gene expression in human T47D cells at 25 nM by syber green assay in presence of 10 nM estradiol; type: functional, cell-based
[2] = tested on: T47D; test: Inhibition of PR-B gene expression in human T47D cells at 25 nM by syber green assay in presence of 10 nM estradiol; type: functional, cell-based
[3] = tested on: T47D; test: Inhibition of PR-A mRNA gene expression in human T47D cells at 100 nM by syber green assay; type: functional
Outline: (§1)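 T47D cells plated at 80,000/well without antibiotics two days before Oligofectamine transfection with agRNA duplex (25 or 100 nM final); medium changed at 24 h, harvest day 5 unless stated otherwise. TRIzol total RNA; PR mRNA by real-time PCR with SYBR Green: 50 °C 2 min, 95 °C 10 min, 40 cycles 95 °C 15 s/60 °C 1 min.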

[4] = tested on: T47D; test: Inhibition of PR-B mRNA gene expression in human T47D cells at 100 nM by syber green assay; type: functional
Outline: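 T47D cells in RPMI-1640 with 10% FBS, NEAA, insulin, 37 °C, 5% CO2. Plated two days before transfection without antibiotics. Oligofectamine-mediated duplex RNA transfection at 100 nM final, medium changed at 24 h, harvest five days post-transfection. Total RNA extracted with TRIzol. hPR mRNA quantified by SYBR Green qPCR: 50 °C 2 min, 95 °C 10 min, then 40 cycles of 95 °C 15 s / 60 °C 1 min.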

[5] = tested on: T47D; test: Inhibition of androgen receptor expression in human T47D cells after 12 days at 100 nM by syber green assay; type: functional, cell-based
Outline: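 AR expression in T47D cells, grown in RPMI-1640 with 10% FBS, NEAA and insulin. Plated antibiotic-free two days before Oligofectamine transfection with 100 nM duplex RNA; medium replaced after 24 h. TRIzol total RNA. SYBR Green real-time PCR: 50 °C 2 min, 95 °C 10 min, 40 cycles of 95 °C 15 s and 60 °C 1 min.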

[6] = tested on: T47D; test: Inhibition of PR-A gene expression in human T47D cells at 25 nM by syber green assay; type: functional; outline: as §1
[7] = tested on: T47D; test: Inhibition of PR-B gene expression in human T47D cells at 25 nM by syber green assay; type: functional; outline: as §1

Compound	inhibition [1]	inhibition [2]	inhibition at 0.1 µM [3] [%]	inhibition at 0.1 µM [4] [%]	inhibition [5]	inhibition at 0.025 µM [6] [%]	inhibition at 0.025 µM [7] [%]
Cc1cn(CC(=O)N(CCNC(=O)CN(CCNC(=O)CN(CCNC(=O)CN(CCNC(=O)CN(CCNC(=O)CN(CCNC(=O)CN(CCNC(=O)CN(CCNC(=O)CN(CCNC(=O)CN(CCNC(=O)CN(CCNC(=O)CN(CCNC(=O)CN(CCNC(=O)CN(CCNC(=O)CN(CCNC(=O)CN(CCNC(=O)CN(CCNC(=O)CN(CCNC(=O)CN(CCNC(=O)CN(CCNC(=O)CN)C(=O)Cn2ccc(=O)[nH]c2=O)C(=O)Cn2ccc(N)nc2=O)C(=O)Cn2ccc(N)nc2=O)C(=O)Cn2cnc3c(N)ncnc32)C(=O)Cn2ccc(N)nc2=O)C(=O)Cn2ccc(N)nc2=O)C(=O)Cn2ccc(=O)[nH]c2=O)C(=O)Cn2ccc(N)nc2=O)C(=O)Cn2ccc(N)nc2=O)C(=O)Cn2ccc(N)nc2=O)C(=O)Cn2cnc3c(N)ncnc32)C(=O)Cn2cnc3c(=O)[nH]c(N)nc32)C(=O)Cn2ccc(N)nc2=O)C(=O)Cn2cnc3c(=O)[nH]c(N)nc32)C(=O)Cn2ccc(N)nc2=O)C(=O)Cn2ccc(N)nc2=O)C(=O)Cn2ccc(N)nc2=O)C(=O)Cn2ccc(N)nc2=O)C(=O)Cn2ccc(N)nc2=O)CC(=O)NCCN(CC(=O)NCC(=O)O)C(=O)Cn2cc(C)c(=O)[nH]c2=O)c(=O)[nH]c1=O	Active	Active	34	34	Active	–	–
Cc1cn(CC(=O)N(CCNC(=O)CN(CCNC(=O)CN(CCNC(=O)CN(CCNC(=O)CN(CCNC(=O)CN(CCNC(=O)CN(CCNC(=O)CN(CCNC(=O)CN(CCNC(=O)CN(CCNC(=O)CN(CCNC(=O)CN(CCNC(=O)CN(CCNC(=O)CN(CCNC(=O)CN(CCNC(=O)CN(CCNC(=O)CN(CCNC(=O)CN(CCNC(=O)CN(CCNC(=O)CN(CCNC(=O)CN)C(=O)Cn2ccc(=O)[nH]c2=O)C(=O)Cn2ccc(N)nc2=O)C(=O)Cn2ccc(=O)[nH]c2=O)C(=O)Cn2ccc(N)nc2=O)C(=O)Cn2ccc(N)nc2=O)C(=O)Cn2cnc3c(N)ncnc32)C(=O)Cn2ccc(N)nc2=O)C(=O)Cn2ccc(N)nc2=O)C(=O)Cn2ccc(=O)[nH]c2=O)C(=O)Cn2ccc(N)nc2=O)C(=O)Cn2ccc(N)nc2=O)C(=O)Cn2ccc(N)nc2=O)C(=O)Cn2cnc3c(N)ncnc32)C(=O)Cn2cnc3c(=O)[nH]c(N)nc32)C(=O)Cn2ccc(N)nc2=O)C(=O)Cn2cnc3c(=O)[nH]c(N)nc32)C(=O)Cn2ccc(N)nc2=O)C(=O)Cn2ccc(N)nc2=O)C(=O)Cn2ccc(N)nc2=O)CC(=O)NCCN(CC(=O)NCC(=O)O)C(=O)Cn2cc(C)c(=O)[nH]c2=O)c(=O)[nH]c1=O	Active	Active	< 20	< 20	Active	–	–
Cc1cn(CC(=O)N(CCNC(=O)CN(CCNC(=O)CN(CCNC(=O)CN(CCNC(=O)CN(CCNC(=O)CN(CCNC(=O)CN(CCNC(=O)CN(CCNC(=O)CN(CCNC(=O)CN(CCNC(=O)CN(CCNC(=O)CN(CCNC(=O)CN(CCNC(=O)CN(CCNC(=O)CN(CCNC(=O)CN(CCNC(=O)CN(CCNC(=O)CN(CCNC(=O)CN(CCNC(=O)CN(CCNC(=O)CN)C(=O)Cn2cnc3c(N)ncnc32)C(=O)Cn2cnc3c(=O)[nH]c(N)nc32)C(=O)Cn2cnc3c(=O)[nH]c(N)nc32)C(=O)Cn2cnc3c(N)ncnc32)C(=O)Cn2cnc3c(=O)[nH]c(N)nc32)C(=O)Cn2cnc3c(=O)[nH]c(N)nc32)C(=O)Cn2ccc(N)nc2=O)C(=O)Cn2cnc3c(=O)[nH]c(N)nc32)C(=O)Cn2ccc(=O)[nH]c2=O)C(=O)Cn2ccc(=O)[nH]c2=O)C(=O)Cn2cnc3c(=O)[nH]c(N)nc32)C(=O)Cn2ccc(=O)[nH]c2=O)C(=O)Cn2ccc(=O)[nH]c2=O)C(=O)Cn2cnc3c(N)ncnc32)C(=O)Cn2cnc3c(=O)[nH]c(N)nc32)C(=O)Cn2cnc3c(N)ncnc32)C(=O)Cn2cnc3c(N)ncnc32)C(=O)Cn2cnc3c(N)ncnc32)C(=O)Cn2cnc3c(=O)[nH]c(N)nc32)CC(=O)NCCN(CC(=O)NCC(=O)O)C(=O)Cn2cc(C)c(=O)[nH]c2=O)c(=O)[nH]c1=O	Active	Active	52	68	–	< 20	34
